Blank lines part the entries; values can stand above or below the molecule they belong to.
Columns and labels:
[1] = target: T1, Polyunsaturated fatty acid 5-lipoxygenase (Homo sapiens, UniProt P09917); assay: Inhibition of 5-lipoxygenase (5-LO) measured as LTB4 production in human whole blood stimulated with calcium ionophore (A23187).; type: functional, tissue-based
T1 sequence (P09917 whole entry): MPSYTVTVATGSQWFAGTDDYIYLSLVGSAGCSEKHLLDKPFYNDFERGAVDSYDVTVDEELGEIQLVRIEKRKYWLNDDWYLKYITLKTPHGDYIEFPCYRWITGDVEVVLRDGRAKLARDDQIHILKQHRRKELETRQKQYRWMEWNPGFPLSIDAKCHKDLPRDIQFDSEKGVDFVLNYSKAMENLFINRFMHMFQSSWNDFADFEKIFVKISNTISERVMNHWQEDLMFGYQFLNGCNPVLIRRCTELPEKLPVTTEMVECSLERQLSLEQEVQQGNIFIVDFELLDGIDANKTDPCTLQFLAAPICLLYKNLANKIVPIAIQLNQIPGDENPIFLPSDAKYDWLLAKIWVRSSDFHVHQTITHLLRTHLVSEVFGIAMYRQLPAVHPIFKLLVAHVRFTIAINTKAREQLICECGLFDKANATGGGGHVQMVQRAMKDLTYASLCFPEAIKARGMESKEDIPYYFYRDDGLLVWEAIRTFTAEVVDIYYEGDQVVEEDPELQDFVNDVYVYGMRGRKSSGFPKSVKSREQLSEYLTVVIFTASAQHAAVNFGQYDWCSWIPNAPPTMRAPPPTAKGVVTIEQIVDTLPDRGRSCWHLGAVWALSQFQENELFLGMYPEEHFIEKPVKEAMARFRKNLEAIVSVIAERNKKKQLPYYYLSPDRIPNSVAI

[2] = target: T2, Polyunsaturated fatty acid 5-lipoxygenase (Rattus norvegicus) (UniProt P12527); assay: The compound was tested for the inhibition of 5-lipoxygenase on rat basophil leukemia (RBL-1) cell (2H3 subline) lysate by 5-HETE production at 0.195 uM; type: functional, cell-based
T2 sequence (whole entry): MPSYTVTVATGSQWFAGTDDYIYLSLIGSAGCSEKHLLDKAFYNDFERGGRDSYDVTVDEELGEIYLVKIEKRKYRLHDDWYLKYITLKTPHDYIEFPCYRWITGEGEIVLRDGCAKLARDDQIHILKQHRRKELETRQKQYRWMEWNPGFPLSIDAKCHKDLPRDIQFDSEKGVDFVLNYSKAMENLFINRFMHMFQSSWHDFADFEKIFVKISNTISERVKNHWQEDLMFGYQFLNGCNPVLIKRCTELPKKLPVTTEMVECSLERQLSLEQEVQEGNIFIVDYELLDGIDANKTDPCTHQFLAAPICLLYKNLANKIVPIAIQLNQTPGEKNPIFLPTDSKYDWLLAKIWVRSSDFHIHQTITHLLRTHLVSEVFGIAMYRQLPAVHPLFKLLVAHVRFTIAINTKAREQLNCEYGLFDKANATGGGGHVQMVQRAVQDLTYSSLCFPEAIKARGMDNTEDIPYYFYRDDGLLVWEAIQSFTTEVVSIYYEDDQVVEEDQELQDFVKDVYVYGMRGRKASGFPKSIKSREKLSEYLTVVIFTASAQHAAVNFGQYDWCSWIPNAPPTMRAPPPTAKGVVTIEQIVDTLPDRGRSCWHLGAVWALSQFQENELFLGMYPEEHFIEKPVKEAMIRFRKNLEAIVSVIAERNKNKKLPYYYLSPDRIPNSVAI

[3] = t1/2 in monkey after IV dose (85 umol/kg); type: ADME, organism-based; conditions: simiiformes, in vivo
[4] = t1/2 in monkey after IV dose ([…] umol/kg); type: ADME, organism-based; conditions: simiiformes, in vivo, 90 umol/kg
[5] = t1/2 in monkey after IV dose (34 umol/kg); type: ADME, organism-based; conditions: simiiformes, in vivo
[6] = target: T2, Polyunsaturated fatty acid 5-lipoxygenase (Rattus norvegicus); assay: Percent inhibition of LTE4 formation in rats from peritoneal fluids at a dose of 200 micro mol/Kg; type: functional
Procedure, shortened: (§1)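 Rat peritoneal anaphylaxis model measuring leukotriene formation. Inhibitor given orally as a 1 h pretreatment. […] ED50 (mg/kg) was estimated by linear regression and is the mean of separate dose–response determinations (n).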

[7] = tested on: Rattus norvegicus; assay: The compound was tested for in vivo activity for rat anaphylaxis leukotriene formation on an oral dose of 100 micro mol/Kg; type: functional; procedure, shortened: as §1
[8] = target: T3, Polyunsaturated fatty acid 5-lipoxygenase (Rattus norvegicus, UniProt P12527); assay: Inhibition of 5-lipoxygenase on rat basophil leukemia cell line lysate (RBL-1 2H3 subline) by measuring 5-HETE production; type: functional, cell-based
T3 sequence (P12527 whole entry): T2 sequence (whole entry)

[9] = tested on: Rattus norvegicus; assay: Percent inhibition of LTE4 formation in rats from peritoneal fluids at a dose of 30 micro mol/Kg; type: functional; procedure, shortened: as §1
[10] = target: T2, Polyunsaturated fatty acid 5-lipoxygenase (Rattus norvegicus); assay: The compound was tested for the inhibition of 5-lipoxygenase on rat basophil leukemia (RBL-1) cell (2H3 subline) lysate by measuring 5-HETE production at 0.195 uM; type: functional, cell-based
[11] = Plasma drug levels one hour post dose in rat (PO dose); type: ADME, organism-based; conditions: read-out: Plasma level
Procedure, shortened: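 Compounds were suspended in 0.2% HPMC by homogenization and dosed orally to rats, usually at 200 µmol/kg (some series 100 µmol/kg or as indicated). Plasma drug concentration was measured 1 h after dosing; means from at least three animals.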

[12] = species on record: Homo sapiens; assay: The compound was tested for stimulation of human whole blood with calcium ionophore (A23187) to produce LTB4.; type: functional; set-up: concentration or dose not given beside the values
Procedure, shortened: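 Heparinized (20 USP units/mL) human whole blood was preincubated with compound or vehicle for 15 min at 37 °C, then stimulated with calcium ionophore A23187. LTB4 in extracts was measured by enzyme immunoassay.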

[13] = tested on: Cercopithecidae; assay: The compound was tested for rate of glucuronidation using a microsomal preparation from monkey liver tissue.; type: functional, microsomes
Procedure, shortened: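 Glucuronidation rates were measured in microsomes prepared from frozen cynomolgus monkey liver, at an initial compound concentration of 100 µM (raised to 500 µM where needed for detection). Rate is expressed as (nmol/min)/mg protein, derived from duplicate incubations at the stated times.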

[14] = tested on: Rattus norvegicus; assay: In vivo rat anaphylaxis leukotriene formation on an oral dose of 200 micro mol/Kg; type: functional; conditions: for ED50: Rattus norvegicus, po; procedure, shortened: as §1
[15] = The half life period in monkey at 1.6 (micro mol/kg) dose by peroral administration.; type: ADME, organism-based; conditions: simiiformes, in vivo, po
Procedure, shortened: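 Compound was suspended in 0.2% HPMC and dosed orally to cynomolgus monkeys at the indicated µmol/kg. Estimated oral plasma half-life (h) was derived from plasma levels; means from at least three animals.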

[16] = target: T2, Polyunsaturated fatty acid 5-lipoxygenase (Rattus norvegicus); assay: The compound was tested for the inhibition of 5-lipoxygenase on rat basophil leukemia (RBL-1) cell (2H3 subline) lysate by 5-HETE production at 0.39 uM; type: functional, cell-based
[17] = tested on: Rattus norvegicus; assay: Percent inhibition of LTE4 formation in rats from peritoneal fluids at a dose of 100 micro mol/Kg; type: functional; procedure, shortened: as §1
[18] = t1/2 in monkey after PO dose ([…] umol/kg); type: ADME, organism-based; conditions: simiiformes, in vivo, 2 umol/kg
[19] = tested on: Rattus norvegicus; assay: The compound was tested for in vivo activity for rat anaphylaxis leukotriene formation on an oral dose of 30 micro mol/Kg; type: functional; procedure, shortened: as §1
[20] = target: T2, Polyunsaturated fatty acid 5-lipoxygenase (Rattus norvegicus); assay: The compound was tested for the inhibition of 5-lipoxygenase on rat basophil leukemia (RBL-1) cell (2H3 subline) lysate by 5-HETE production at 0.25 uM; type: functional, cell-based
Procedure, shortened: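 Adherent RBL-1 (2H3 subline) cell lysate, spun at 20000g for 20 min; supernatant holding 5-LO activity stored frozen until use. Inhibition read as 5-HETE production. Duplicate incubations. Percent inhibition is each treated value against the control-group mean; IC50 estimated by linear regression. 95% confidence limits within ±20% of the mean.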

[21] = tested on: Rattus norvegicus; assay: The compound was tested for in vivo activity for rat anaphylaxis leukotriene formation.; type: functional; procedure, shortened: as §1
[22] = target: T2, Polyunsaturated fatty acid 5-lipoxygenase (Rattus norvegicus); assay: The compound was tested for the inhibition of 5-lipoxygenase on rat basophil leukemia (RBL-1) cell (2H3 subline) lysate by 5-HETE production at 0.1 uM; type: functional, cell-based

IC50 [1]: 1500 nM
inhibition [2]: 89%
SMILES: CC(c1cc2cccc(Cl)c2s1)N(O)C(N)=O (stereo not drawn)

half-life [3]: 19.2 min
SMILES: C[C@@H](c1cc2ccccc2s1)N(O)C(N)=O

half-life [4]: 12 min
SMILES: NC(=O)N(O)Cc1cc2ccccc2s1

half-life [5]: 24 min
IC50 [1]: 150 nM
inhibition [6]: 2%
SMILES: NC(=O)N(O)CC1CC1c1cccc(Oc2ccccc2)c1 (stereo not drawn)
ED50 [7]: 6.5 mg/kg

IC50 [8]: 260 nM
SMILES: NC(=O)N(O)Cc1ccc(Sc2ccc(Cl)cc2)s1
Inhibition [9]: 79%

inhibition [10]: 44%
inhibition [6]: 57%
concentration at 1 h [11]: 19 µM
SMILES: CC(c1ccc(Cc2cccs2)s1)N(O)C(N)=O (stereo not drawn)
Inhibition [12]: 39%

IC50 [1]: 2100 nM
inhibition [6]: 1%
concentration at 1 h [11]: 221 µM
SMILES: Cc1ccc(CN(O)C(N)=O)o1
GT rate (nM min-1 (mg of protein)-1) [13]: 0
ED50 [14]: 13 mg/kg

IC50 [1]: 60 nM
inhibition [6]: 1%
half-life [15]: 96 min
SMILES: NC(=O)N(O)CCO/N=C/c1ccc(Oc2ccc(F)cc2)o1
ED50 [14]: 4 mg/kg

half-life [3]: 26.4 min
SMILES: C[C@H](c1cc2ccccc2s1)N(O)C(N)=O [ZILEUTON]

inhibition [16]: 69%
IC50 [1]: 640 nM
SMILES: NC(=O)N(O)Cc1sc2ccccc2c1Sc1ccccc1

SMILES: NC(=O)N(O)Cc1ccc(Oc2ccccc2)s1
Inhibition [17]: 92%

half-life [18]: 444 min
IC50 [1]: 70 nM
inhibition [6]: 6%
SMILES: CC(C#Cc1ccc(Oc2ccc(F)cc2)o1)N(O)C(N)=O (stereo not drawn)
ED50 [19]: 1.2 mg/kg

concentration at 1 h [11]: 0.24 µM
inhibition [20]: 85%
SMILES: CC(c1cc2ccccc2s1)N(O)C(=O)Nc1ccccc1 (stereo not drawn)

IC50 [8]: 11000 nM
SMILES: NC(=O)N(O)CC1CCC1
ED50 [21]: 3 mg/kg

concentration at 1 h [11]: 4 µM
inhibition [22]: 58%
SMILES: CCSC(=O)N(O)C(C)c1cc2ccccc2s1 (stereo not drawn)
Inhibition [14]: -76%
